The subject of data set [1] is Mus musculus. Description: Increase of bleeding time in mouse at 30 uM/kg, po administered 60 mins prior to tail incision. In kind it is ADME, organism-based. The following applies: in vivo, 1 h. A digest of the protocol:
(§1)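 Compound, aspirin or vehicle given orally 60 min before cutting the tail 2 mm from the tip, five mice per group. Blood was blotted onto filter paper every 10–15 s until flow stopped. Bleeding time is the interval from incision to cessation.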

In data set [2] the test system is Mus musculus. Description: Anti-thrombotic activity in collagen and adrenaline challenged mouse pulmonary thromboembolism model assessed as protection from paralysis or death at 30 uM/kg, po administered 60 mins prior to thrombotic challenge. It counts as functional. A digest of the protocol:
(§2)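 Mice were dosed orally 60 min before the challenge, alongside a vehicle group. Pulmonary thromboembolism was then induced by tail-vein injection of a collagen plus adrenaline mixture. Groups held ten mice per test agent and five per reference drug or vehicle. The read-out was % protection against hind-limb paralysis or death.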

Data set [3] concerns Platelet. The experiment in a line: Antiplatelet activity in mouse platelet rich plasma assessed as inhibition of collagen-induced platelet aggregation at 100 uM by aggregometry. It counts as functional, cell-free. A digest of the protocol: (§3)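 Mice anaesthetized with ether and bled by cardiac puncture. Platelet-rich plasma was pooled, split into sub-pools and spiked with compound or vehicle. Aggregation was induced with ADP or collagen and followed on a dual-channel aggregometer. Data given as mean ± SEM, n = 3, compared against vehicle control.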

In data set [4] the test system is Platelet. Description: Antiplatelet activity in mouse platelet rich plasma assessed as inhibition of ADP-induced platelet aggregation at 100 uM by aggregometry. It counts as functional, cell-free. The method, boiled down:
as §3

For data set [5], the system named is Mus musculus. The experiment in a line: Anti-thrombotic activity in collagen and adrenaline challenged mouse pulmonary thromboembolism model assessed as protection from paralysis or death at 30 mg/kg, po administered 60 mins prior thrombotic challenge. It counts as functional. A digest of the protocol:
as §2

Data set [6] has as its system Mus musculus. The experiment in a line: Increase of bleeding time in mouse at 30 mg/kg, po administered 60 mins prior to tail incision. In kind it is ADME, organism-based. Details: dose 30 mg/kg, route oral. The following applies: in vivo, 1 h. A digest of the protocol:
as §1

The subject of data set [7] is Platelet. Description: Antiplatelet activity in mouse platelet rich plasma assessed as inhibition of collagen-induced platelet aggregation at 30 uM by aggregometry. In kind it is functional, cell-free. A digest of the protocol: as §3
In data set [8] the test system is Platelet. Description: Antiplatelet activity in mouse platelet rich plasma assessed as inhibition of ADP-induced platelet aggregation at 30 uM by aggregometry. In kind it is functional, cell-free. A digest of the protocol:
as §3

The subject of data set [9] is Plasma. The experiment in a line: Anticoagulant activity in mouse platelet poor plasma assessed as increase in activated partial thromboplastin time at 30 uM by coagulometry. In kind it is functional, cell-free. A digest of the protocol:
(§4)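 Mice anaesthetized with ether and bled by cardiac puncture. Platelet-poor plasma was pooled, split into sub-pools and spiked with compound or vehicle. Thrombin time, prothrombin time and APTT were run with commercial kits per manufacturer's instructions on a semi-automated coagulometer. Data given as mean ± SEM, n = 3, compared against vehicle control.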

Data set [10] has as its system Plasma. Description: Anticoagulant activity in mouse platelet poor plasma assessed as increase in thrombin time at 30 uM by coagulometry. In kind it is functional, cell-free. A digest of the protocol:
as §4

Data set [11] concerns Plasma. The experiment in a line: Anticoagulant activity in mouse platelet poor plasma assessed as increase in prothrombin time at 30 uM by coagulometry. It counts as functional, cell-free. A digest of the protocol:
as §4

The test system of data set [12] is Platelet. The experiment in a line: Antiplatelet activity in mouse platelet rich plasma assessed as inhibition of collagen-induced platelet aggregation at 10 uM by aggregometry. In kind it is functional, cell-free. A digest of the protocol:
as §3

Data set [13] concerns Platelet. Description: Antiplatelet activity in mouse platelet rich plasma assessed as inhibition of ADP-induced platelet aggregation at 10 uM by aggregometry. It counts as functional, cell-free. The method, boiled down: as §3
In data set [14] the test system is Plasma. Description: Anticoagulant activity in mouse platelet poor plasma assessed as increase in activated partial thromboplastin time at 10 uM by coagulometry. It counts as functional, cell-free. The method, boiled down: as §4
Data set [15] concerns Plasma. Description: Anticoagulant activity in mouse platelet poor plasma assessed as increase in thrombin time at 10 uM by coagulometry. In kind it is functional, cell-free. A digest of the protocol: as §4
Data set [16] deals with Plasma. Description: Anticoagulant activity in mouse platelet poor plasma assessed as increase in prothrombin time at 10 uM by coagulometry. In kind it is functional, cell-free. The method, boiled down:
as §4

Data set [17] concerns Mus musculus. Description: Ex-vivo antiplatelet activity in mouse platelet rich plasma assessed as inhibition of ADP-induced platelet aggregation at 30 uM/kg, po for 3 days by aggregometry. In kind it is functional.
Data set [18] has as its system Mus musculus. The experiment in a line: Ex-vivo antiplatelet activity in mouse platelet rich plasma assessed as inhibition of collagen-induced platelet aggregation at 30 uM/kg, po for 3 days by aggregometry. In kind it is functional.
For data set [19], the system named is Mus musculus. The experiment in a line: Ex-vivo anticoagulant activity in mouse platelet poor plasma assessed as increase in thrombin time at 30 uM/kg, po for 3 days by coagulometry. In kind it is functional. The method, boiled down: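 Mice were dosed orally for three days, then bled by cardiac puncture under ether anaesthesia. Thrombin time was measured in platelet-poor plasma with a commercial kit on a semi-automated coagulometer and compared with vehicle-treated controls.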

The structures appear in SMILES notation. The source made the active and inactive calls. No cut-off for these calls is given here.

The molecule `Cc1ccc(CNC(=O)COc2cccc3c2ccc2c(C)cc(=O)oc23)cc1C` displayed an Activity in the data set with Mus musculus [1] of 58.5%.
With `Cc1cc(=O)oc2c1ccc1c(OCC(=O)N3CCCCC3)cccc12`, the Activity is listed as 30% in the data set with Mus musculus [2] and 58.5% in the data set on Mus musculus [1].
As for `Cc1cc(=O)oc2c1ccc1c(OCC(=O)N3CCOCC3)cccc12`, the Activity in the data set with Mus musculus [2] stood at 30%; in the data set with Mus musculus [1] it was 66.8%.
On the same counts, the results for `Cc1cc(=O)oc2c1ccc1c(OCC(=O)Nc3cccc(C(=O)O)c3)cccc12` are under 10% and 8.5%.
Take `CC(=O)Oc1ccccc1C(=O)O` [ASPIRIN]: the inhibition entry with Platelet [3] and in the data set with Platelet [4] was “Active” in each case. Also, the Activity in the data set on Mus musculus [5] is given as 37%; in the data set on Mus musculus [6], 100%.
As for `CCCNC(=O)COc1cccc2c1ccc1c(C)cc(=O)oc12`, the Activity with Mus musculus [2] is recorded as 40%; with Mus musculus [1] it was 91.5%. Also, the inhibition result in the data set with Platelet [7] and with Platelet [8] was “Active” each time. Besides, the outcome in the data set on Plasma [9], in the data set on Plasma [11], in the data set on Plasma [14], with Plasma [15] and in the data set with Plasma [16] was inactive. Besides, the outcome in the data set on Plasma [10] was Active. For the same molecule, the inhibition entry in the data set with Platelet [12] and in the data set on Platelet [13] was “inactive” each time.
With `COc1ccc(CNC(=O)COc2cccc3c2ccc2c(C)cc(=O)oc23)cc1`, the Activity was 10% in the data set with Mus musculus [2] and 8.2% in the data set on Mus musculus [1].
Take `Cc1cc(=O)oc2c1ccc1c(OCC(=O)NC(C)(C)C)cccc12`: the Activity in the data set on Mus musculus [2] amounted to 40%; with Mus musculus [1], 96.5%; in the data set on Mus musculus [19], 74%. The inhibition result in the data set with Platelet [7] and in the data set with Platelet [8] was “Active” throughout. Besides, the “inhibition (INH)” value was determined as 38% in the data set on Mus musculus [17] and 90% in the data set with Mus musculus [18]. Further, the outcome with Plasma [9], with Plasma [11], in the data set on Plasma [14], in the data set on Plasma [15] and with Plasma [16] was inactive. Besides, the result in the data set on Plasma [10] was Active. Also, the inhibition entry in the data set with Platelet [12] and in the data set with Platelet [13] was “inactive” each time.
With `COc1cc(NC(=O)COc2cccc3c2ccc2c(C)cc(=O)oc23)cc(OC)c1OC`, the results for the Activity in the data set with Mus musculus [2] and in the data set on Mus musculus [1] were 20% and 41.7%, respectively.
As to `Cc1cc(=O)oc2c1ccc1c(OCC(=O)N3CCN(C)CC3)cccc12`, the Activity is recorded as 10% in the data set with Mus musculus [2] and 8.5% with Mus musculus [1].
On the same counts, the results for `Cc1cc(=O)oc2c1ccc1c(OCC(=O)NCc3ccccc3)cccc12` are 10% and 8.5%.
As for `Cc1cc(=O)oc2c1ccc1c(OCC(=O)Nc3ccc(S(N)(=O)=O)cc3)cccc12`, the Activity with Mus musculus [2] is reported as under 10%; in the data set with Mus musculus [1], 16.5%.
In the same order, the values of `Cc1cc(=O)oc2c1ccc1c(OCC(=O)NC3CCCCC3)cccc12` are 10% and 0%.
`Cc1cc(=O)oc2c1ccc1c(OCC(=O)NC(C)C)cccc12`: the Activity with Mus musculus [2] was 10%; with Mus musculus [1], 66.5%.
With `Cc1cc(=O)oc2c1ccc1c(OCC(=O)NCCCO)cccc12`, the Activity in the data set on Mus musculus [2] was 45%; in the data set with Mus musculus [1], 112.5%. For the same molecule, the inhibition result in the data set on Platelet [7] and with Platelet [8] was “Active” throughout. For the same molecule, the outcome in the data set with Plasma [9], in the data set with Plasma [11], in the data set with Plasma [14], in the data set with Plasma [15] and in the data set with Plasma [16] was inactive. Further, in the data set on Plasma [10], the outcome was Active. In addition, the inhibition entry with Platelet [12] and in the data set on Platelet [13] was “inactive” in each case.

Source of the values: ChEMBL document CHEMBL2016548, “Synthesis and evaluation of anti-thrombotic activity of benzocoumarin amide derivatives” (Bioorg Med Chem Lett, 2012).
